Test results taken from ChEMBL document CHEMBL1122900, “Effects of alkyl and aryl substitution on the myocardial specificity of radioiodinated phosphonium, arsonium, and ammonium cations” (J Med Chem, 1985).
Each block holds one compound with its values, some of them ahead of it.

Experiments:
Rattus norvegicus [1] = test: Evaluated for the distribution of radioactivity in tissues of female Fischer rats heart after 5 minutes intravenous administration; dose/g, range 3.80-5.74; type: ADME, organism-based; details: in vivo
Rattus norvegicus [2] = test: Evaluated for the distribution of radioactivity in tissues of female Fischer rats thyroid after 60 minutes intravenous administration; dose/g, range 26-42; type: ADME, organism-based, Thyroid gland; details: in vivo, 1 h
Procedure, shortened: (§1)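 Female Fischer 344 rats (10-12 weeks, 170-200 g), fed ad libitum, got a single iv tail-vein injection under ether anaesthesia of the 125I-labelled cation (2.85-8.38 μCi). The tracer was dissolved in Me2SO, diluted with saline to 1% Me2SO and filtered. At the set times rats were killed by cervical fracture and blood taken by cardiac puncture. Organs were rinsed, blotted, weighed and gamma-counted against injectate standards. Results are %dose/g, mean and range, n=5. Thyroid weight was taken as 7.5 mg/100 g body weight.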

Rattus norvegicus [3] = test: Evaluated for the distribution of radioactivity in tissues of female Fischer rats liver after 60 minutes intravenous administration; dose/g, range 0.44-0.54; type: ADME, organism-based; details: in vivo, 1 h; procedure, shortened: as §1
Rattus norvegicus [4] = test: Evaluated for the distribution of radioactivity in tissues of female Fischer rats liver after 30 minutes intravenous administration; dose/g, range 0.55-0.71; type: ADME, organism-based; details: in vivo, 0.5 h
Rattus norvegicus [5] = test: Evaluated for the distribution of radioactivity in tissues of female Fischer rats thyroid after 5 minutes intravenous administration; dose/g, range 26-49; type: ADME, organism-based, Thyroid gland; details: in vivo
Rattus norvegicus [6] = test: Evaluated for the distribution of radioactivity in tissues of female Fischer rats heart after 60 minutes intravenous administration; dose/g, range 3.51-5.44; type: ADME, organism-based; details: in vivo, 1 h
Rattus norvegicus [7] = test: Evaluated for the distribution of radioactivity in tissues of female Fischer rats lungs after 60 minutes intravenous administration; dose/g, range 1.07-1.26; type: ADME, organism-based, Lung; details: in vivo, 1 h; procedure, shortened: as §1
Rattus norvegicus [8] = test: Evaluated for the distribution of radioactivity in tissues of female Fischer rats blood after 30 minutes intravenous administration; dose/g, range 0.10-0.13; type: ADME, organism-based; details: in vivo, 0.5 h
Rattus norvegicus [9] = test: Evaluated for the distribution of radioactivity in tissues of female Fischer rats lungs after 30 minutes intravenous administration; dose/g, range 0.91-1.74; type: ADME, organism-based, Lung; details: in vivo, 0.5 h
Rattus norvegicus [10] = test: Evaluated for the distribution of radioactivity in tissues of female Fischer rats liver after 5 minutes intravenous administration; dose/g, range 1.04-2.56; type: ADME, organism-based; details: in vivo
Rattus norvegicus [11] = test: Evaluated for the distribution of radioactivity in tissues of female Fischer rats kidneys after 5 minutes intravenous administration; dose/g, range 1.04-2.56; type: ADME, organism-based, Kidney; details: in vivo
Rattus norvegicus [12] = test: Evaluated for the distribution of radioactivity in tissues of female Fischer rats kidneys after 30 minutes intravenous administration; dose/g, range 8.28-10.72; type: ADME, organism-based, Kidney; details: in vivo, 0.5 h
Rattus norvegicus [13] = test: Evaluated for the distribution of radioactivity in tissues of female Fischer rats blood after 60 minutes intravenous administration; dose/g, range 0.12-0.14; type: ADME, organism-based; details: in vivo, 1 h
Rattus norvegicus [14] = test: Evaluated for the distribution of radioactivity in tissues of female Fischer rats kidneys after 60 minutes intravenous administration; dose/g, range 5.67-8.41; type: ADME, organism-based, Kidney; details: in vivo, 1 h
Rattus norvegicus [15] = test: Evaluated for the distribution of radioactivity in tissues of female Fischer rats heart after 30 minutes intravenous administration; dose/g, range 3.17-4.70; type: ADME, organism-based; details: in vivo, 0.5 h
Rattus norvegicus [16] = test: Evaluated for the distribution of radioactivity in tissues of female Fischer rats lungs after 5 minutes intravenous administration; dose/g, range 1.41-2.17; type: ADME, organism-based, Lung; details: in vivo
Rattus norvegicus [17] = test: Evaluated for the distribution of radioactivity in tissues of female Fischer rats thyroid after 30 minutes intravenous administration; dose/g, range 26-40; type: ADME, organism-based, Thyroid gland; details: in vivo, 0.5 h
Rattus norvegicus [18] = test: Evaluated for the distribution of radioactivity in tissues of female Fischer rats blood after 5 minutes intravenous administration; dose/g, range 0.27-0.33; type: ADME, organism-based; details: in vivo
Rattus norvegicus [19] = test: Evaluated for the distribution of radioactivity in tissues of female Fischer rats kidneys after 5 minutes intravenous administration; dose/g, range 10.7-16.9; type: ADME, organism-based, Kidney; details: in vivo
Rattus norvegicus [20] = test: Evaluated for the distribution of radioactivity in tissues of female Fischer rats heart after 5 minutes intravenous administration; dose/g, range 2.78-3.62; type: ADME, organism-based; details: in vivo
Rattus norvegicus [21] = test: Evaluated for the distribution of radioactivity in tissues of female Fischer rats thyroid after 60 minutes intravenous administration; dose/g, range 30-53; type: ADME, organism-based, Thyroid gland; details: in vivo, 1 h
Rattus norvegicus [22] = test: Evaluated for the distribution of radioactivity in tissues of female Fischer rats lungs after 5 minutes intravenous administration; dose/g, range 0.95-1.49; type: ADME, organism-based, Lung; details: in vivo
Rattus norvegicus [23] = test: Evaluated for the distribution of radioactivity in tissues of female Fischer rats liver after 30 minutes intravenous administration; dose/g, range 0.57-0.72; type: ADME, organism-based; details: in vivo, 0.5 h
Rattus norvegicus [24] = test: Evaluated for the distribution of radioactivity in tissues of female Fischer rats blood after 60 minutes intravenous administration; dose/g, range 0.15-0.23; type: ADME, organism-based; details: in vivo, 1 h
Rattus norvegicus [25] = test: Evaluated for the distribution of radioactivity in tissues of female Fischer rats thyroid after 30 minutes intravenous administration; dose/g, range 32-42; type: ADME, organism-based, Thyroid gland; details: in vivo, 0.5 h
Rattus norvegicus [26] = test: Evaluated for the distribution of radioactivity in tissues of female Fischer rats kidneys after 60 minutes intravenous administration; dose/g, range 4.59-8.81; type: ADME, organism-based, Kidney; details: in vivo, 1 h
Rattus norvegicus [27] = test: Evaluated for the distribution of radioactivity in tissues of female Fischer rats liver after 60 minutes intravenous administration; dose/g, range 0.24-0.30; type: ADME, organism-based; details: in vivo, 1 h
Rattus norvegicus [28] = test: Evaluated for the distribution of radioactivity in tissues of female Fischer rats heart after 60 minutes intravenous administration; dose/g, range 3-3.70; type: ADME, organism-based; details: in vivo, 1 h
Rattus norvegicus [29] = test: Evaluated for the distribution of radioactivity in tissues of female Fischer rats heart after 30 minutes intravenous administration; dose/g, range 2.67-4.31; type: ADME, organism-based; details: in vivo, 0.5 h
Rattus norvegicus [30] = test: Evaluated for the distribution of radioactivity in tissues of female Fischer rats lungs after 30 minutes intravenous administration; dose/g, range 0.99-1.23; type: ADME, organism-based, Lung; details: in vivo, 0.5 h
Rattus norvegicus [31] = test: Evaluated for the distribution of radioactivity in tissues of female Fischer rats lungs after 60 minutes intravenous administration; dose/g, range 0.83-2.11; type: ADME, organism-based, Lung; details: in vivo, 1 h
Rattus norvegicus [32] = test: Evaluated for the distribution of radioactivity in tissues of female Fischer rats blood after 30 minutes intravenous administration; dose/g, range 0.22-0.32; type: ADME, organism-based; details: in vivo, 0.5 h
Rattus norvegicus [33] = test: Evaluated for the distribution of radioactivity in tissues of female Fischer rats liver after 5 minutes intravenous administration; dose/g, range 1.26-2.45; type: ADME, organism-based; details: in vivo
Rattus norvegicus [34] = test: Evaluated for the distribution of radioactivity in tissues of female Fischer rats kidneys after 30 minutes intravenous administration; dose/g, range 10.5-14.4; type: ADME, organism-based, Kidney; details: in vivo, 0.5 h
Rattus norvegicus [35] = test: Evaluated for the distribution of radioactivity in tissues of female Fischer rats blood after 5 minutes intravenous administration; dose/g, range 0.25-0.34; type: ADME, organism-based; details: in vivo
Rattus norvegicus [36] = test: Evaluated for the distribution of radioactivity in tissues of female Fischer rats thyroid after 5 minutes intravenous administration; dose/g, range 22-25; type: ADME, organism-based, Thyroid gland; details: in vivo

Distribution (Rattus norvegicus [1]): 4.4%
Distribution (Rattus norvegicus [2]): 33%
Distribution (Rattus norvegicus [3]): 0.49%
Distribution (Rattus norvegicus [4]): 0.62%
Distribution (Rattus norvegicus [5]): 37%
Distribution (Rattus norvegicus [6]): 4.19%
Distribution (Rattus norvegicus [7]): 1.18%
Distribution (Rattus norvegicus [8]): 0.12%
Distribution (Rattus norvegicus [9]): 1.28%
Distribution (Rattus norvegicus [10]): 1.48%
Distribution (Rattus norvegicus [11]): 1.48%
Distribution (Rattus norvegicus [12]): 9.36%
Distribution (Rattus norvegicus [13]): 0.14%
Distribution (Rattus norvegicus [14]): 6.8%
Distribution (Rattus norvegicus [15]): 3.99%
Distribution (Rattus norvegicus [16]): 1.72%
Distribution (Rattus norvegicus [17]): 31%
Distribution (Rattus norvegicus [18]): 0.29%
SMILES: I/C=C/CCC[P+](c1ccccc1)(c1ccccc1)c1ccccc1.[I-]

SMILES: I/C=C/CCC[As+](c1ccccc1)(c1ccccc1)c1ccccc1.[I-]
Distribution (Rattus norvegicus [19]): 13.14%
Distribution (Rattus norvegicus [20]): 3.22%
Distribution (Rattus norvegicus [21]): 43%
Distribution (Rattus norvegicus [22]): 1.24%
Distribution (Rattus norvegicus [23]): 0.64%
Distribution (Rattus norvegicus [24]): 0.19%
Distribution (Rattus norvegicus [25]): 37%
Distribution (Rattus norvegicus [26]): 6.92%
Distribution (Rattus norvegicus [27]): 0.27%
Distribution (Rattus norvegicus [28]): 3.37%
Distribution (Rattus norvegicus [29]): 3.17%
Distribution (Rattus norvegicus [30]): 1.09%
Distribution (Rattus norvegicus [31]): 1.31%
Distribution (Rattus norvegicus [32]): 0.26%
Distribution (Rattus norvegicus [33]): 1.78%
Distribution (Rattus norvegicus [34]): 12.01%
Distribution (Rattus norvegicus [35]): 0.31%
Distribution (Rattus norvegicus [36]): 23%
